From ChEMBL document CHEMBL1145030, “Novel pyrazolo[3,4-d]pyrimidine-based inhibitors of Staphlococcus aureus DNA polymerase III: design, synthesis, and biological evaluation” (J Med Chem, 2003)
Converted amounts (≈) assume the structure as drawn. The source made the active and inactive calls. No cut-off for these calls is given here.

Legend:
[1] = tested on: Bacillus subtilis; assay: Antibacterial activity against Bacillus subtilis; assay type: functional
Method in brief: (§1)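 Broth microdilution MIC against B. subtilis F2, E. faecium RLA-1, S. aureus MB2865 and S. pneumoniae MCL5350. Compounds were DMSO stocks, serially 2-fold diluted from 100 μM final, at 5% final DMSO, with a DMSO vehicle control. Wells were inoculated from cultures diluted in PBS and incubated overnight at 37 °C. MIC was scored visually as the lowest concentration preventing growth.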

[2] = tested on: Streptococcus pneumoniae; assay: Antibacterial activity against Streptococcus pneumoniae; assay type: functional; method in brief: as §1
[3] = tested on: Nucleic Acid; assay: Inhibitory activity against DNA polymerase III (DNA pol III) of Staphylococcus aureus at a concentration of 500 uM; assay type: nucleic-acid assay
Method in brief: (§2)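 S. aureus pol III was PCR-cloned into pET15, expressed in BL21 (1 mM IPTG), and purified on HiTrapQ then HiTrap Blue. Enzyme-started, it ran 30 min at 30 °C and was stopped with cold TCA/NaPPi. Incorporation was read by filter capture and scintillation counting.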

[4] = tested on: Nucleic Acid; assay: Inhibitory activity against DNA polymerase III (DNA pol III) of Staphylococcus aureus at a concentration of 500 uM; NA means Inactive; assay type: nucleic-acid assay; method in brief: as §2
[5] = tested on: Staphylococcus aureus; assay: Antibacterial activity against Staphylococcus aureus; assay type: functional; method in brief: as §1
[6] = tested on: Enterococcus faecium; assay: Antibacterial activity against Enterococcus faecium; assay type: functional; method in brief: as §1
[7] = tested on: Nucleic Acid; assay: Inhibitory activity against DNA polymerase III (DNA pol III) of Staphylococcus aureus; assay type: nucleic-acid assay; method in brief: as §2

SMILES	MIC [1]	MIC [2]	inhibition [3]	IC50 [7]	further results
Oc1[nH]c(NCc2cccc(C(F)(F)F)c2)nc2nncc1-2	–	–	–	–	NA [4]: inactive
Oc1[nH]c(NCc2ccc(Br)cc2)nc2nncc1-2	–	–	23%	–	–
Oc1[nH]c(NCc2ccc(F)c(Cl)c2)nc2nncc1-2	–	–	24%	–	–
Cc1ccc(Nc2nc(O)c3c[nH]nc3n2)cc1Br	8 µg/mL (≈ 25 µM)	8 µg/mL (≈ 25 µM)	69%	129 µM	MIC [5]: 8 µg/mL (≈ 25 µM); MIC [6]: 16 µg/mL (≈ 50 µM)
Cc1ccc(Nc2nc(O)c3c[nH]nc3n2)cc1I	9 µg/mL (≈ 24.5 µM)	9 µg/mL (≈ 24.5 µM)	86%	71 µM	MIC [5]: 9 µg/mL (≈ 24.5 µM); MIC [6]: 18 µg/mL (≈ 49 µM)
Cc1ccc(CNc2nc(O)c3c[nH]nc3n2)c(C)c1	–	–	–	–	inhibition [4]: 12%
COc1ccc(CNc2nc(O)c3c[nH]nc3n2)cc1	–	–	10%	–	–
Oc1[nH]c(NCc2ccccc2Cl)nc2nncc1-2	–	–	–	–	NA [4]: inactive
Oc1[nH]c(NCc2ccc(Cl)c(Cl)c2)nc2nncc1-2	–	–	58%	108 µM	–
CC(C)c1ccc(CNc2nc(O)c3c[nH]nc3n2)cc1	–	–	–	–	NA [4]: inactive
Cc1ccc(Nc2nc(O)c3c[nH]nc3n2)cc1Cl	7 µg/mL (≈ 25.4 µM)	14 µg/mL (≈ 50.8 µM)	62%	214 µM	MIC [5]: 14 µg/mL (≈ 50.8 µM); MIC [6]: 28 µg/mL (≈ 102 µM)
COc1cccc(CNc2nc(O)c3c[nH]nc3n2)c1	–	–	–	–	NA [4]: inactive
Oc1[nH]c(NCc2ccccc2)nc2nncc1-2	–	–	32%	–	–

More lines, main results first:

MIC [1]	MIC [2]	inhibition [3]	IC50 [7]	SMILES	further results
13 µg/mL (≈ 50.9 µM)	26 µg/mL (≈ 102 µM)	36%	–	Cc1ccc(Nc2nc(O)c3c[nH]nc3n2)cc1C	–
7 µg/mL (≈ 26 µM)	13 µg/mL (≈ 48.3 µM)	88%	68 µM	CCc1cc(Nc2nc(O)c3c[nH]nc3n2)ccc1C	MIC [5]: 27 µg/mL (≈ 100 µM); MIC [6]: 13 µg/mL (≈ 48.3 µM)
